Data reported in BindingDB's records for doi:10.1021/jm990600c (University of California, 2000).
Where a name gives a salt, the structure may show the parent alone.

Experiments:
[1] = molecular target: T1, Gag-Pol polyprotein [489-587] (Human immunodeficiency virus 1, UniProt P04585); assay: Inhibition of strand -transfer (ST) activity in the presence of Mn2+
T1 construct: 489-587
Method in brief: (§1)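 Purified recombinant HIV-1 integrase with DNAs mimicking one viral cDNA end and a target DNA, Mn2+ as the divalent cofactor; compounds titrated in. Terminal cleavage (3'-processing) and strand-transfer products resolved and read by gel assay.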

[2] = molecular target: T1, Gag-Pol polyprotein [489-587]; assay: Inhibition of 3'-processing (TC) in the presence of Mn2+ in vitro; method in brief: as §1
[3] = molecular target: T1, Gag-Pol polyprotein [489-587]; assay: Tested in vitro against strand -transfer (ST) activity in the presence of Mg2+ as the cationic cofactor
Method in brief: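 Strand transfer by purified recombinant HIV-1 integrase with Mg2+ as cofactor, monitored in a microtiter plate format with viral-end and target DNAs; product detected through a digoxygenin label in the DNA; compounds titrated.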

SMILES | IC50 [1] | IC50 [2] | IC50 [3]
CC1(C)CC2(CC(C)(C)c3cc(C=O)c(O)cc32)c2cc(O)c(C=O)cc21 [6,6'-dihydroxy-3,3,3',3'-tetramethyl-1,1'-spirobi[2,3-dihydro-1H-indene]-5,5'-dicarbaldehyde] | 6 µM | 35 µM | 16 µM
CC1(C)CC2(CC(C)(C)c3cc(OS(=O)(=O)O)c(OS(=O)(=O)O)cc32)c2cc(OS(=O)(=O)O)c(OS(=O)(=O)O)cc21 [3,3,3',3'-tetramethyl-1,1'-spirobi(indan)-5,5',6,6'-tetrol tetrasulfate] | 2 µM | 2.8 µM | –
CC1(C)CC2(CC(C)(C)c3cc(S(=O)(=O)O)c(O)cc32)c2cc(O)c(S(=O)(=O)O)cc21 [6,6'-dihydroxy-3,3,3',3'-tetramethyl-1,1'-spirobi[2,3-dihydro-1H-indene]-5,5'-disulfonic acid] | – | – | 69 µM
CC1(C)CC2(CC(C)(C)c3c(Br)c(O)c(O)c(Br)c32)c2c(Br)c(O)c(O)c(Br)c21 [4,4',7,7'-tetrabromo-3,3,3',3'-tetramethyl-1,1'-spirobi[2,3-dihydro-1H-indene]-5,5',6,6'-tetraol] | 1.78 µM | 3.14 µM | 15 µM
CC1(C)CC2(CC(C)(C)c3cc([N+](=O)[O-])c(O)c([N+](=O)[O-])c32)c2cc(O)c([N+](=O)[O-])cc21 (centres undefined) [3,3,3',3'-tetramethyl-5,5',7'-trinitro-1,1'-spirobi[2,3-dihydro-1H-indene]-6,6'-diol] | 25 µM | 44 µM | 47 µM
CC1(C)CC2(CC(C)(C)c3cc(Br)c(O)cc32)c2cc(O)c(Br)cc21 [5,5'-dibromo-3,3,3',3'-tetramethyl-1,1'-spirobi[2,3-dihydro-1H-indene]-6,6'-diol] | 10 µM | 11 µM | –
CC1(C)CC2(CC(C)(C)c3ccc(O)c([N+](=O)[O-])c32)c2cc(O)c([N+](=O)[O-])cc21 (centres undefined) [3,3,3',3'-tetramethyl-5,7'-dinitro-1,1'-spirobi[2,3-dihydro-1H-indene]-6,6'-diol] | 53 µM | 47 µM | 100 µM
CC1(C)CC2(CC(C)(C)c3cc(I)c(O)cc32)c2cc(O)c(I)cc21 [5,5'-diiodo-3,3,3',3'-tetramethyl-1,1'-spirobi[2,3-dihydro-1H-indene]-6,6'-diol] | 3.12 µM | 6.28 µM | –
CC1(C)CC2(CC(C)(C)c3cc(O)c(O)cc32)c2cc(O)c(O)cc21 [HIV-1 Integrase Inhibitor] | 5 µM | 17 µM | –
CC1(C)CC2(CC(C)(C)c3ccc(O)c(NC(N)=O)c32)c2cc(O)c(NC(N)=O)cc21 (centres undefined) [3,3,3',3'-tetramethyl-1,1'-spirobi(indan)-6,6'-dihydroxy-5,7'-bisurea] | 350 µM | 420 µM | –
CC1(C)CC2(CC(C)(C)c3cc(N)c(O)cc32)c2cc(O)c(N)cc21 [3,3,3',3'-tetramethyl-1,1'-spirobi(indan)-5,5'-diamino-6,6'-diol Dihydrochloric salt] | – | – | 33 µM
CC1(C)CC2(CC(C)(C)c3ccc(O)cc32)c2cc(O)ccc21 [3,3,3',3'-tetramethyl-1,1'-spirobi[2,3-dihydro-1H-indene]-6,6'-diol] | 231 µM | 275 µM | –
CC1(C)CC2(CC(C)(C)c3c(Br)c(OS(=O)(=O)O)c(OS(=O)(=O)O)c(Br)c32)c2c(Br)c(OS(=O)(=O)O)c(OS(=O)(=O)O)c(Br)c21 [3,3,3',3'-tetramethyl-1,1'-spirobi(indan)-4,4',7,7'-tetrabromo-5,5',6,6'-tetrol tetrasulfate] | 0.35 µM | 1.4 µM | 4 µM
